Data set [1] is filed under the species Mus musculus. The data set is described as follows: Mutation read through activity at premature termination codon TGA-containing mouse dystrophin gene exon 23 nucleotide sequence expressed in African green monkey COS7 cells assessed as ratio of luciferase activity to beta-galactosidase activity at 200 uM after 48 hrs by dual luciferase reporter gene assay relative to control. The class given is cell-based. In a few lines:
(§1)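 COS-7 cells carrying a dual-reporter plasmid (β-galactosidase and luciferase genes joined by a TGA-containing stop sequence). Compounds were tested at 200 μM; the dose-dependent series ran 10–200 μM. Activity is reported as a ratio relative to D-MEM control, as mean ± SD, n = 3.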
For orientation: Reporter assays use an easily measured gene product as a stand-in for the process of interest.

A further data set concerns NHDF. The data set can be described thus: Cytotoxicity against HDF assessed as reduction in cell viability at 200 uM after 48 hrs by WST1 assay. Format: cell-based. Conditions: human. (Tetrazolium dyes change colour on reduction, which living cells bring about.)
For the next data set, the system named is COS-7. The data set is described as follows: Cytotoxicity against African green monkey COS7 cells assessed as reduction in cell viability at 200 uM after 48 hrs by WST1 assay. The class given is cell-based. Conditions: chlorocebus aethiops, cos-7, 48 h.
The subject of data set [2] is Mus musculus. The data set is described as follows: Mutation read through activity in READ mouse on C57/BL6 background expressing premature termination codon TGA-containing mouse dystrophin gene exon 23 nucleotide sequence gene exon 23 assessed as ratio of luciferase activity to beta-galactosidase activity at 1 mg/20g body weight, sc administered daily for 7 days measured post last dose by dual luciferase reporter gene assay relative to control. The class given is functional. In a few lines: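 READ mice carry a dual reporter split by a PTC. Subcutaneous injection into the abdominal region at 1 mg in 0.2 mL saline per 20 g body weight, daily for 7 days. Negative control: saline. Positive control: arbekacin. Readthrough reported as mean ± SD.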

For data set [3], the species on record is Mus musculus. The data set can be described thus: Mutation read through activity at premature termination codon TAG-containing mouse dystrophin gene exon 23 nucleotide sequence expressed in African green monkey COS7 cells assessed as ratio of luciferase activity to beta-galactosidase activity at 200 uM after 48 hrs by dual luciferase reporter gene assay relative to control. Format: cell-based.

The species named for data set [4] is Mus musculus. The data set is described as follows: Mutation read through activity at premature termination codon TAA-containing mouse dystrophin gene exon 23 nucleotide sequence expressed in African green monkey COS7 cells assessed as ratio of luciferase activity to beta-galactosidase activity at 200 uM after 48 hrs by dual luciferase reporter gene assay relative to control. The class given is cell-based.

The species entered for data set [5] is Mus musculus. The data set can be described thus: Mutation read through activity at premature termination codon TGA-containing mouse dystrophin gene exon 23 nucleotide sequence expressed in African green monkey COS7 cells assessed as ratio of luciferase activity to beta-galactosidase activity after 48 hrs by dual luciferase reporter gene assay relative to control. The class given is cell-based. In outline: as §1

Data set [6] is filed under the species Mus musculus. The data set can be described thus: Mutation read through activity at premature termination codon TGA-containing mouse dystrophin gene exon 23 nucleotide sequence expressed in African green monkey COS7 cells assessed as ratio of luciferase activity to beta-galactosidase activity at 200 uM after 48 hrs by dual luciferase reporter gene assay relative to control relative to in-frame control containing TGG. The class given is cell-based.

The next data set addresses T1, Liver carboxylesterase (Sus scrofa, UniProt Q29550).
T1 sequence (Q29550 whole entry): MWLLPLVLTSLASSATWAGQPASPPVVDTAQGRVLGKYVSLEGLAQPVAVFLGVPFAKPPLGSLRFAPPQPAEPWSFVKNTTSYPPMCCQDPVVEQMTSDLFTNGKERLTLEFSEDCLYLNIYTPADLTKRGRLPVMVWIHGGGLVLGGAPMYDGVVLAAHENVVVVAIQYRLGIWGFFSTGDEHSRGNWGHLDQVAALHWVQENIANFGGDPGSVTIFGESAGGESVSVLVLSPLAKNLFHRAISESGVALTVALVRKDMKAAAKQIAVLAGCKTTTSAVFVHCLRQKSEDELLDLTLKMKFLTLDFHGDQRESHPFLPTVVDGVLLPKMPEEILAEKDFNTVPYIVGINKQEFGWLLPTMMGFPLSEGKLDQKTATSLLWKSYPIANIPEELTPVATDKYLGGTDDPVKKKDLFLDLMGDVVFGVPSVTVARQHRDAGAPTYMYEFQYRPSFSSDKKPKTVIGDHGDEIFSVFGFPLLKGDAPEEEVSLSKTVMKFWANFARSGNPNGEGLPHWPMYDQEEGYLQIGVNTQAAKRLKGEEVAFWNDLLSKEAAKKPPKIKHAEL
The data set can be described thus: Prodrug conversion assessed as porcine liver esterase-mediated TCP-126 formation at 2 mM up to 6 hrs by RP-HPLC method. The note with it: pig, isolated protein, 2000 µM, TDE = time-dependent effect. The class given is ADME. In outline: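 Incubated with porcine liver esterase (110 units/mL) in 100 mM phosphate buffer, pH 7.4, at 37 °C. Reaction mixtures were analysed by RP-HPLC over time for conversion to the parent compound. The new metabolite peak was collected and identified by high-resolution MS.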

Data set [7] concerns Mus musculus. The data set can be described thus: Acute toxicity in B10 mouse assessed reduction in body weight at 10 mg/day/20g body weight, sc for 14 days and measured on day 1. The class given is organism-based. Conditions: in vivo, 336 h. In outline: (§2)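 Single subcutaneous injection into the abdominal region of B10 mice at 10 mg day–1 20 g–1 body weight, given only once. Body weight tracked over 2 weeks. Treated group n = 4; saline-injected B10 mice (n = 3) served as controls.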

Data set [8] relates to Mus musculus. The data set is described as follows: Acute toxicity in B10 mouse assessed as change in body weight at 10 mg/day/20g body weight, sc for 14 days and measured on 1 to 7 and 14 days. The class given is organism-based. Conditions: in vivo, 336 h. In outline: as §2
Data set [9] can be described thus: Stability in 100 mM phosphate buffer (pH 7.4) assessed as parent compound remaining at 200 uM measured after 6 hrs in absence of esterase by RP-HPLC and high-resolution mass spectrometry method.

The structures appear in SMILES notation.

Turning to `CN(CC(=O)O)NC(=O)C[C@H](CCCN)NC(=O)CN`, the fold change (FC) in the data set filed under Mus musculus [1] was 2.1.

`CN(CC(=O)O)NC(=O)C[C@H](N)C[C@@H](O)CN`: in the data set filed under Mus musculus [1], the fold change (FC) came out at 1.54.

For `CC(C)C[C@H](N)C(=O)N[C@@H](CCCN)CC(=O)NN(C)CC(=O)OCc1ccccc1`, in the data set filed under Mus musculus [1], the fold change (FC) was determined as 8.92. In addition, the Activity entry in the data set on NHDF and in the data set on COS-7 was “Non-Toxic” throughout.

`CC(C)[C@H](N)C(=O)N[C@@H](CCCN)CC(=O)NN(C)CC(=O)O`: the fold change (FC) in the data set filed under Mus musculus [1] was 1.87.

Regarding `CC(C)C[C@H](N)C(=O)N[C@@H](CCCN)CC(=O)NN(C)CC(=O)OCc1cccc(Cl)c1`, the fold change (FC) in the data set filed under Mus musculus [1] stood at 5.37. Moreover, the Activity result in the data set on NHDF and in the data set on COS-7 was “Non-Toxic” each time.

For `CN(CC(=O)O)NC(=O)C[C@H](CCCN)NC(=O)[C@@H](N)Cc1ccc(O)cc1`, the fold change (FC) in the data set filed under Mus musculus [1] came to 1.92.

On to `CN(CC(=O)O)NC(=O)C[C@H](CCCN)NC(=O)[C@@H](N)Cc1ccccc1`, for which the fold change (FC) in the data set listed under Mus musculus [1] was 2.13.

For `COc1cccc(COC(=O)CN(C)NC(=O)C[C@H](CCCN)NC(=O)[C@@H](N)CC(C)C)c1`, in the data set listed under Mus musculus [1], the fold change (FC) is 5.15. In addition, the Activity result in the data set on NHDF and with COS-7 was “Non-Toxic” in each case.

As to `NCC[C@H](O)C(=O)N[C@@H]1C[C@H](N)[C@@H](O[C@H]2O[C@H](CN)CC[C@H]2N)[C@H](O)[C@H]1O[C@H]1O[C@H](CO)[C@@H](O)[C@H](N)[C@H]1O` [ARBEKACIN], the “fold change (FC)” value with Mus musculus [2] is on record as 1.94.

For the compound `CC(C)C[C@H](N)C(=O)N[C@@H](CCCN)CC(=O)NN(C)CC(=O)O`, the fold change (FC) was 2.25 to 2.72 in the data set listed under Mus musculus [1], 1.3 in the data set listed under Mus musculus [3] and 1.11 in the data set listed under Mus musculus [4]. In addition, the Activity entry with NHDF and in the data set on COS-7 was “Non-Toxic” in each case.

With `CC(C)C[C@H](O)C(=O)N[C@@H](CCCN)CC(=O)NN(C)CC(=O)O`, in the data set listed under Mus musculus [1], the fold change (FC) is 1.33.

For `CC(C)C[C@H](N)C(=O)N[C@@H](CCCN)CC(=O)NN(C)CC(=O)OCc1ccccc1[N+](=O)[O-]`, the fold change (FC) in the data set filed under Mus musculus [1] worked out at 9.15. The Activity entry in the data set on NHDF and in the data set on COS-7 was “Non-Toxic” in each case.

With `CN[C@@H]1[C@@H](O)[C@@H](O[C@H]2[C@H](O)[C@@H](O[C@H]3O[C@H]([C@H](C)O)[C@@H](O)[C@H](O)[C@H]3N)[C@H](N)C[C@@H]2N)OC[C@]1(C)O`, in the data set filed under Mus musculus [1], the fold change (FC) was determined as 7.2. The Activity entry with NHDF and with COS-7 was “Non-Toxic” throughout.

For the compound `CC(C)C[C@H](N)C(=O)N[C@@H](CCCN)CC(=O)NN(C)CC(=O)OCc1ccccc1Br`, the fold change (FC) in the data set listed under Mus musculus [1] is 8.84 to 8.89; in the data set filed under Mus musculus [3] it was 2.55; in the data set listed under Mus musculus [4] it was 1.22; with Mus musculus [2] it was 1.59. Also, the Activity entry in the data set on NHDF was “Non-Toxic”; in the data set with COS-7 it was “Non-Toxic”; in the data set listed under Mus musculus [5], “Dose-dependent effect”; in the data set listed under Mus musculus [6] it was 2.69%; in the data set on Mus musculus [7], “Toxic”; with Mus musculus [8] it was “Non-Toxic”. The Drug metabolism entry at Liver carboxylesterase is on record as “Tde”. Further, in data set [9], the share remaining at 6 h, 200 µM turned out to be 99%.

Regarding `CC(C)C[C@@H](N)C(=O)N[C@@H](CCCN)CC(=O)NN(C)CC(=O)O`, the fold change (FC) in the data set filed under Mus musculus [1] was 1.3.

In general, share remaining refers to what is left of the initial amount, in per cent.
